SKN-1 block – blocks SKN-1 activity in C. elegans. C. elegans VP596 Pgst-4::GFP/RFP ratio, acrylamide-induced, 24 h. inhibition, % at 21.8 µM. 0.49% of 360,000 active. AID 624304;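 active = interference check ratio from 0.5 to 1.5 plus GFP to RFP signal ratio inhibition reaching or exceeding a fixed threshold, cut at about 30% in these data, passing the limit was not always enough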
MLLE-PAM2 inh – blocks PAM2 peptide binding to the PABP1 MLLE domain; GST-MLLE / FITC-PAM2 fluorescence polarization; P11940; AID 588489; 0.36% of 360,000 active; inhibition, % at 20 µM; in the data active = inhibition above about 35%, passing the limit was not always enough;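 also: plate controls were DMSO wells with GST-MLLE for no effect and wells lacking GST-MLLE protein for full effect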
MT1-MMP act inh – inhibitors of human MT1-MMP activation; P50281; HT1080 RFP-PRO-GFP cells, GFP/RFP ratio fluorescence, overnight; percent of plate control window, DMSO zero; GFP/RFP ratio change, % at 20 µM; 0.061% of 360,000 active; AID 651647;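 active = GFP/RFP ratio change of at least 30% with cell ATP level not reduced by more than half and red fluorescence within 50% of control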
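Read-out: GFP/RFP fluorescence ratio; Test system: RFP-PRO-GFP reporter HT1080 cells; Compound dosing: single-point 20 µM compound, 1% DMSO; Times: overnight compound exposure at 37 °C.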
eIF4H FP inh – inhibitors of RNA binding by human eIF4H | AID 2012 | inhibition, % at 35 µM | eIF4H fluorescence polarization binding assay | 0.94% of 290,000 active;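 also: calls also rest on retests at 20 µM and on dose response follow-up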
PABP FP inh – blocks human PABP binding to poly(A) RNA. P11940. fluorescence polarization. calls only at 35 µM. 1% of 290,000 active. AID 2014;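 also: calls also rest on retests at 20 µM and on dose response follow-up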
Numbers without * were called inactive; i = inactive; u = inconclusive; x = no result shown; + = active, no number; ! = not active in a repeat. Sampled rows, rich in hits. Any-hit rate of the full collection: about 1.8%. Unless noted, no rule for the calls is given here.

SMILES | SKN-1 block | MLLE-PAM2 inh | MT1-MMP act inh | eIF4H FP inh | PABP FP inh
COc1ccc(NC(=O)C2CCC(C)(C(=O)O)C2(C)C)cc1 (stereo unspecified) | -5 | -5 | 1 | 8 | i
COc1ccc(S(=O)(=O)N2CCC(C(=O)NCCC(=O)NCc3ccccn3)CC2)cc1 | 13 | 3 | -3 | x | x
CN(C)c1nc2n(c(=O)n1)C(C#N)CS2 (stereo unspecified) | -14 | 40* | 1 | 10 | i
Cc1c(NC(=S)NC(=O)c2cc3ccccc3o2)cccc1C(=O)O | -1 | 39* | -1 | 7 | i
COc1ccc(NS(=O)(=O)c2ccc(Cl)s2)cn1 | -11 | 58* | -12 | u | u
CC(C)C[C@H]1COc2cccc(N3CCN(Cc4ccccc4F)CC3)c2S(=O)(=O)N1 | 3 | x | 4 | x | x
CCN(CC)c1ccc(S(=O)(=O)N2CCOCC2)cc1NC(=O)CN1C(=O)NC2(CCC(C)CC2)C1=O (stereo unspecified) | 2 | 1 | -4 | x | x
CC(NC(=O)c1ccccc1Br)c1nnc(SCC(=O)NC2=NCCS2)n1C (stereo unspecified) | -6 | 7 | -1 | -13 | i
O=C(NCc1ccccc1Cl)C1CCCN1S(=O)(=O)c1ccccc1F (stereo unspecified) | -14 | 5 | -2 | 1 | i
O=C(NC(Cc1ccccc1)C(=O)O)/C(=C/c1ccc(Cl)cc1)NC(=O)c1ccccc1 (stereo unspecified) | 10 | 2 | -3 | + | i
O=C1c2cccc3cccc(c23)C(=O)N1/N=C/c1ccc(O)cc1O | -10 | -21 | -4 | -3 | i
O=C(Nc1ccc(Cl)cn1)c1ccccc1F | 59* | 5 | 4 | -3 | i
COc1ccc2[nH]c(=O)c(CN(Cc3nnnn3Cc3ccco3)C3CCCCC3)cc2c1 | 3 | 9 | -9 | 9 | i
O=C(O)c1ccc2c(c1)CCCN2 | 38* | 18 | -3 | 52* | +
NC(=O)C1CCN(c2oc(-c3ccccc3F)nc2S(=O)(=O)c2ccc(Cl)cc2)CC1 | 38* | 16 | 1 | -2 | i
CSc1ccc(/C=N/N2CCN(Cc3ccc(Cl)cc3)CC2)cc1 | 55* | -3 | 3 | -6 | i
Cc1c(C=O)c2ccccn2c1C(=O)c1cccs1 | 4 | 32 | -19 | 94* | +
Cc1nn2cc(-c3ccc(-c4ccccc4)cc3)nc2s1 | -5 | -1 | -17 | -5 | i
NS(=O)(=O)c1ccc(CCNC(=O)C(=O)c2cn(CC(=O)N3CCCC3)c3ccccc23)cc1 | -6 | 5 | -4 | -4 | i
COc1ccc(-c2cc(C(=O)Nc3c(C)n(C)n(-c4ccccc4)c3=O)c3ccccc3n2)c(OC)c1 | 36* | -3 | -4 | 1 | i
Nc1ccc(Nc2ccccc2)c(S(=O)(=O)O)c1 | 2 | -6 | 23 | 95* | +
CC(C)(C)OC(=O)N[C@@H](Cc1ccccc1)C(=O)N1CCC(C(=O)NCC(=O)O)CC1 | -3 | 5 | -2 | -6 | i
O=[N+]([O-])c1cc([N+](=O)[O-])c2cc3ccccc3nc2c1 | 14 | 45* | -13 | 22 | i
Cc1c(C(=O)O)cccc1-n1c(C)cc(C=O)c1C | -1 | -6 | -1 | 72* | i
c1coc(-c2ccnc3nc(-n4cccc4)nn23)c1 | 6 | -6 | 0 | 94* | +
SMILES | SKN-1 block | MLLE-PAM2 inh | MT1-MMP act inh | eIF4H FP inh | PABP FP inh
Cc1cc2oc(=O)cc(CN3CCOCC3)c2cc1C | 5 | -8 | -2 | -3 | i
CCn1c(CSc2nc3ccccc3s2)nnc1SCC(=O)c1ccc(Cl)cc1 | -9 | -54 | -1 | -7 | i
CCn1c2ccc(F)cc2c2nc3ccccc3nc21 | 40* | 17 | -1 | 6 | i
C=C1C[C@@H]2C[C@@H]2CN(S(=O)(=O)c2ccc(C)cc2)[C@@H]1COCc1ccccc1 | 22 | x | -3 | x | x
O=C(CNC(=O)c1ccccc1F)OCn1nnc2ccccc2c1=O | 7 | -2 | 1 | x | x
COc1ccc(C(=O)N=c2sccn2C)cc1 | 16 | 2 | -3 | -7 | i
N/C(=N\OC(=O)c1ccco1)c1cccc(Br)c1 | 57* | -3 | 1 | 0 | i
CC12CCC(=O)N1C(C(=O)OCC(=O)Nc1sccc1C#N)CS2 (stereo unspecified) | -24 | 15 | 2 | 64* | +
Cc1cc(C(=O)CSc2nnc(C3COc4ccccc4O3)n2C)c(C)n1-c1ccc(F)cc1 (stereo unspecified) | 48* | -40 | -3 | -10 | i
CCN(CC)S(=O)(=O)c1ccc(C(=O)NCc2ccc3c(c2)cc(C)n3C)cc1 | 43 | 46* | 35 | 20 | i

Assay outcomes as filed in PubChem BioAssay.
